The target of data set [1] is T1, Myelin-associated glycoprotein (Mus musculus, UniProt P20917).
T1 sequence (P20917 whole entry): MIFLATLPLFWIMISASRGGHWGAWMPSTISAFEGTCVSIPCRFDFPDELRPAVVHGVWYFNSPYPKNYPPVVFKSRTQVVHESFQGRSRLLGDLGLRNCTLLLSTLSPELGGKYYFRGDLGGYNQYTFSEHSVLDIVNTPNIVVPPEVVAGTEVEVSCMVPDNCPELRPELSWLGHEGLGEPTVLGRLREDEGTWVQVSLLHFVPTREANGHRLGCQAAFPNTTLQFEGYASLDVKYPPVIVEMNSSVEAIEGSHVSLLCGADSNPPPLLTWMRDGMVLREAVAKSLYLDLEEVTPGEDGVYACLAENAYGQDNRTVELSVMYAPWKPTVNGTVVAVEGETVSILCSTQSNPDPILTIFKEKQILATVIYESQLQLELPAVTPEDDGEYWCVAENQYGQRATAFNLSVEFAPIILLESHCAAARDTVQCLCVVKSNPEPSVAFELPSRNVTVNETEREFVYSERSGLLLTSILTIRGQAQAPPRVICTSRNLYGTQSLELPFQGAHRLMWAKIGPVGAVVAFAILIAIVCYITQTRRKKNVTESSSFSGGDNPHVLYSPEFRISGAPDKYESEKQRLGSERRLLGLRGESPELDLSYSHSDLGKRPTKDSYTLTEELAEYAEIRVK
In words: Binding affinity to mouse MAGd1-3Fc expressed in CHO-Lec 3.2.8.1 cells under HBS-EP condition by CM4 chip SPR analysis. The method, boiled down: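 Protein A was amine-coupled to a CM4 chip (lower carboxylate density) and murine MAGd1-3-Fc captured on it. Run in HBS-EP at 25 °C, 20 μL/min, with 1 min association and 1 min dissociation. Ten-fold dilution series in duplicate, double blank referenced. Negative sensorgrams mirrored to give equilibrium KD.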
Background: Surface plasmon resonance follows binding to a sensor surface in real time, without labels.

The target of data set [2] is T2, Myelin-associated glycoprotein (Mus musculus) (UniProt P20917).
T2 sequence (whole entry): T1 sequence (P20917 whole entry)
Description: Inhibition of mouse MAGd1-3Fc expressed in CHO-Lec 3.2.8.1 cells by hepten inhibition assay relative to sodium-(2R,4S,5R,6R)-5-acetamido-2-(benzyloxy)-6-((1S,2R)-3-(4-chlorobenzamido)-1,2-dihydroxypropyl)-4-hydroxytetrahydro-2H-pyran-2-carboxylate. The data set is classed as cell-based. The method, boiled down: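 Fetuin-coated microtiter plates. Murine MAGd1-3-Fc (from CHO-Lec 3.2.8.1, dialyzed into 10 mM phosphate pH 7.4) bound in the presence of 7-8 inhibitor concentrations, in triplicate. Bound protein detected with alkaline phosphatase-labeled anti-Fc, read as initial rate of fluorescein release from fluorescein diphosphate. IC50 from binding curves converted to rIC50. At least three independent titrations.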

For data set [3], the target named is T1, Myelin-associated glycoprotein. In words: Binding affinity to mouse MAGd1-3Fc expressed in CHO-Lec 3.2.8.1 cells under carboxymethyl-dextran sodium salt condition by CM5 chip SPR analysis. In outline:
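Dextran (1 mg/mL) added to the running buffer to test nonspecific binding to the matrix. Murine MAGd1-3-Fc captured via protein A on a CM5 chip. Runs at 25 °C, 20 μL/min, 1 min injection and 1 min dissociation. Equilibrium KD from mirrored sensorgrams.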

For data set [4] the target is unchanged. Description: Binding affinity to mouse MAGd1-3Fc expressed in CHO-Lec 3.2.8.1 cells under HEPES condition by CM5 chip SPR analysis. The method, boiled down:
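Murine MAGd1-3-Fc captured on protein A on a CM5 chip. Running buffer carried 50 mM instead of 10 mM HEPES to raise buffer capacity. SPR at 25 °C, 20 μL/min, 1 min injection and 1 min dissociation, double blank referenced. KD taken at equilibrium from mirrored sensorgrams.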

Data set [5] shares this target. In words: Binding affinity to mouse MAGd1-3Fc expressed in CHO-Lec 3.2.8.1 cells under NaCl condition by CM5 chip SPR analysis. In outline: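 SPR on a CM5 chip with protein A-captured murine MAGd1-3-Fc. Salt was raised to 150-500 mM NaCl to exclude ionic repulsion. Runs at 25 °C, 20 μL/min, 1 min contact and 1 min dissociation, double blank referenced. Equilibrium KD from mirrored sensorgrams.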

The target is the same in data set [6]. In words: Binding affinity to mouse MAGd1-3Fc expressed in CHO-Lec 3.2.8.1 cells by SPR analysis. In outline:
(§1)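 Murine MAGd1-3-Fc (purified from CHO-Lec 3.2.8.1 supernatant) captured at 30-40 μg/mL to about 2000 RU on protein A, which was amine-coupled to a CM5 chip. Runs at 25 °C, 20 μL/min, with 1 min injection and 1 min dissociation. Ten-fold dilution series in duplicate, double blank referenced. Negative sensorgrams mirrored; equilibrium KD.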

For data set [7] the target is unchanged. In words: Binding affinity to mouse MAGd1-3Fc expressed in CHO-Lec 3.2.8.1 cells under HBS-EP condition by CM5 chip SPR analysis. In outline: as §1
Data set [8] is described as follows: Octanol-water distribution coefficient, log D at pH 7.4 by shake-flask technique. Type of data set: physicochemical.
A short description of data set [9]: Stability in buffer solution at 37 degC after 19 hrs. Type of data set: physicochemical. To be noted: read-out: Stability.
Data set [10] in a line: Stability in artificial cerebrospinal fluid at 37 degC […]. The data set is classed as physicochemical. The settings on record: read-out: Stability.
Data set [11] has as its target T1, Myelin-associated glycoprotein. In words: Binding affinity to mouse MAGd1-3Fc expressed in CHO-Lec 3.2.8.1 cells by biocore. Type of data set: cell-based. The method, boiled down: as §1
In data set [12] the target is T2, Myelin-associated glycoprotein (Mus musculus). Description: Relative binding affinity to mouse MAGd1-3Fc expressed in CHO-Lec 3.2.8.1 cells by NMR analysis relative to compound 4.

The structures appear in SMILES notation.

In general, Kd refers to the concentration at which binding is half-saturated. By logD is commonly meant the decadic logarithm of the distribution of all forms, ionised or not, between an organic phase and buffer at a given pH.

As for `CC(=O)N[C@H]1[C@H]([C@@H](O)[C@H](O)CNC(=O)c2ccccc2)O[C@@](OCc2ccccc2)(C(=O)O)C[C@@H]1O`, the Kd was found to be 20 µM in [1]; 17.8 µM in data set [3]; 17.6 µM in data set [4]; 14.9 µM in [5]; 26 µM in data set [6]; 21.8 µM in data set [7]. The Ratio in data set [2] is 1.5.

`CC(=O)N[C@H]1[C@H]([C@@H](O)[C@H](O)CNC(=O)c2ccc(Cl)cc2)O[C@@](OCc2ccc3ccccc3c2)(C(=O)O)C[C@@H]1O`: the Ratio in data set [2] was 0.74. Also, the logD in data set [8] was determined as 0.58. In addition, in [6], the Kd came out at 11.6 µM.

Turning to `CC(=O)N[C@H]1[C@H]([C@@H](O)[C@H](O)CNC(=O)c2ccc(Cl)cc2)O[C@@](OCc2ccc(Cl)cc2)(C(=O)O)C[C@@H]1O`, in data set [2], the Ratio amounted to 1.3. The same compound gave a logD in [8] of 0.36. The compound further showed a Kd in data set [6] of 15 µM.

With `CC(=O)N[C@H]1[C@H]([C@@H](O)[C@H](O)CNC(=O)c2ccc(Cl)cc2)O[C@@](OCc2c(F)c(F)c(F)c(F)c2F)(C(=O)O)C[C@@H]1O`, the Ratio in [2] is 0.26. This compound also returned a logD in data set [8] of -0.11. Further, in data set [6], the Kd was 6.1 µM.

As to `O=C(CCl)N[C@H]1[C@H]([C@@H](O)[C@H](O)CNC(=O)c2ccc(Cl)cc2)O[C@@](OCc2cccc(F)c2F)(C(=O)O)C[C@@H]1O`, the Ratio in data set [2] is 0.07. Further, the logD in data set [8] amounted to 0.35. Besides, the affinity in [6], expressed as Kd, was 2.1 µM.

As for `O=C(CF)N[C@H]1[C@H]([C@@H](O)[C@H](O)CNC(=O)c2ccc(Cl)cc2)O[C@@](OCc2cccc(F)c2F)(C(=O)O)C[C@@H]1O`, the Ratio in [2] was determined as 0.02. In data set [8], this compound came in with a logD of -0.26. The remaining at 19 h in data set [9] turned out to be 95%. Further, in [10], the remaining came out at 95%. In addition, the Kd in data set [6] stood at 0.5 µM.

Take `O=C(NC[C@@H](O)[C@H](O)[C@@H]1O[C@@](OCc2cccc(F)c2F)(C(=O)O)C[C@H](O)[C@H]1NC(=O)C1CC1)c1ccc(Cl)cc1`: the Ratio in [2] came out at 0.1. The same compound displayed a logD in [8] of 0.31. Moreover, the Kd in data set [6] amounted to 4.1 µM.

Consider `O=C(NC[C@@H](O)[C@H](O)[C@@H]1O[C@@](OCc2cccc(F)c2F)(C(=O)O)C[C@H](O)[C@H]1NC(=O)C1CCC1)c1ccc(Cl)cc1`, for which the Ratio in data set [2] stood at 0.14. This compound yielded a logD in [8] of 0.75. The compound also registered a Kd in data set [6] of 5.8 µM.

Regarding `COCC(=O)N[C@H]1[C@H]([C@@H](O)[C@H](O)CNC(=O)c2ccc(Cl)cc2)O[C@@](OCc2cccc(F)c2F)(C(=O)O)C[C@@H]1O`, the Ratio in data set [2] came to 0.14. Further, the logD in data set [8] was 0.06. In data set [6], this compound yielded a Kd of 2.3 µM.

For `CC(=O)N[C@H]1[C@H]([C@@H](O)[C@H](O)CNC(=O)c2ccc(Cl)c(Cl)c2)O[C@@](OCc2ccccc2)(C(=O)O)C[C@@H]1O`, in data set [2], the Ratio turned out to be 1.61. In data set [6], the Kd is 19.2 µM.

In the case of `CC(=O)N[C@H]1[C@H]([C@@H](O)[C@H](O)CNC(=O)c2ccc(Cl)cc2)O[C@@](OCc2ccccc2)(C(=O)O)C[C@@H]1O`, the Ratio in data set [2] came to 1. The Kd in [6] is 17 µM.

As to `CC(=O)N[C@H]1[C@H]([C@@H](O)[C@H](O)CNC(=O)c2cccc(Cl)c2)O[C@@](OCc2ccccc2)(C(=O)O)C[C@@H]1O`, in [2], the Ratio came to 2.65. The same compound had a dissociation constant Kd in data set [6] of 33.9 µM.

`CC(=O)N[C@H]1[C@H]([C@@H](O)[C@H](O)CNC(=O)c2ccccc2)O[C@@](OCc2c[nH]nn2)(C(=O)O)C[C@@H]1O`: in [2], the Ratio came to 0.74. In [6], this compound displayed a Kd of 11.7 µM.

On to `CO[C@]1(C(=O)O)C[C@H](O)[C@@H](NC(C)=O)[C@H]([C@@H](O)[C@H](O)CNC(=O)c2ccccc2)O1`, for which the Ratio in [2] amounted to 18. For the same compound, the Kd in data set [6] and in data set [11] was 137 µM in each case.

With `CC(=O)N[C@H]1[C@H]([C@@H](O)[C@H](O)CNC(=O)c2ccc(Cl)cc2)O[C@@](OCc2cccc(Cl)c2Cl)(C(=O)O)C[C@@H]1O`, in data set [2], the Ratio came to 0.5. Moreover, in data set [8], the logD is 0.53. The compound further registered a Kd in data set [6] of 4.3 µM.

On to `CC(=O)N[C@H]1[C@H]([C@@H](O)[C@H](O)CNC(=O)c2ccc(Cl)cc2)O[C@@](OCc2ccc(F)cc2)(C(=O)O)C[C@@H]1O`, for which the Ratio in [2] turned out to be 1.2. In data set [8], this compound returned a logD of -0.11. The Kd in [6] came to 13 µM.

Take `O=C(NC[C@@H](O)[C@H](O)[C@@H]1O[C@@](OCc2cccc(F)c2F)(C(=O)O)C[C@H](O)[C@H]1NS(=O)(=O)c1ccccc1[N+](=O)[O-])c1ccc(Cl)cc1`: in data set [2], the Ratio turned out to be 0.05. The logD in data set [8] turned out to be 0.87. Also, in [6], the Kd was 1.4 µM.

In the case of `O=C(O)N[C@H]1[C@H]([C@H](O)[C@H](O)CNC(=O)c2ccc(Cl)cc2)O[C@@](O[C@H]2[C@@H](O)[C@@H](CO)O[C@@H](O[C@@H]3CCO[C@H](COCc4ccc(-c5ccccc5)cc4)[C@@H]3O)[C@@H]2O)(C(=O)O)C[C@@H]1O`, the Ratio in data set [2] is 0.52. This compound also came in with a Kd in [6] of 2.83 µM.

With `CC(=O)N[C@H]1[C@H]([C@@H](O)[C@H](O)CNC(=O)c2ccc(Cl)cc2)O[C@@](OCc2cccc(F)c2F)(C(=O)O)C[C@@H]1O`, the Ratio in data set [12] was 34.4; in [2] it was 0.3. Also, the logD in data set [8] was -0.27. Besides, the remaining at 19 h in data set [9] came out at 95%. Besides, the remaining in [10] is 95%. In data set [6], the Kd amounted to 2.4 µM.

For `CS(=O)(=O)N[C@H]1[C@H]([C@@H](O)[C@H](O)CNC(=O)c2ccc(Cl)cc2)O[C@@](OCc2cccc(F)c2F)(C(=O)O)C[C@@H]1O`, the Ratio in [2] came to 0.6. Also, the logD in data set [8] was -0.17. The Kd in data set [6] is 17 µM.

Source of the values: ChEMBL document CHEMBL1156883, “Low molecular weight antagonists of the myelin-associated glycoprotein: synthesis, docking, and biological evaluation” (J Med Chem, 2010).
